Screening results as filed in PubChem BioAssay.
A1_apoptosis_2: A1 inhibitors via caspase activation, primary screen, cell-based, luminescence, HTS, two replicates; MEF A1-2A-BIM cells, caspase-Glo luminescence, 3 h; percent of clofoctol response, DMSO zero; caspase activation, % (no concentration beside the values); 24,000 tested, under 10 active; AID 2465, 2010; in the data active means caspase activation above about 5.9%
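Evaluation: Caspase-3/7 activity from luminescence increase | Assay system: A1-2A-BIM mouse embryonic fibroblasts | Quantity: 2500 MEF cells/well | Medium: RPMI-1640 plus 10% FBS | Detection: Caspase-Glo 3/7 luminescence, 1 h at room temperature | Dosing: 50 nL compound per well, pinned | Timing: Cells settled overnight, compound exposure 3 h at 37 °C, 5% CO2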
T_cruzi_HTS: inhibitors of intracellular Trypanosoma cruzi, primary screen, cell-based, plate reader, single point, set 2; intracellular Trypanosoma cruzi in host cells; activity score (inhibition), % at 5.01 µM; 4.9% of 22,000 active; in the data active means activity score above about 55%;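 further: parasites and compound incubated about four days before reading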
INS-1E_ATP_HTS: protection of INS-1E cells from cytokine death, primary screen, ATP luminescence, single point; INS-1E cytokine-induced death, 48 h; normalised: neutral wells 0, positive control 100; protection from cytokine-induced ATP loss, % at 10 µM; 0.1% of 20,000 active;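 active means mean replicate protection from cytokine-induced ATP loss at least 50% and at least 75% of replicates each reaching 50%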
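assay system = INS-1E rat insulinoma cells | amount = 8000 cells per well | medium = phenol-red-free RPMI with 5% fetal bovine serum | doses = one compound concentration, pin transfer | timing = 48 h cytokine plus compound treatment, 10 min reagent incubation | also added = IL-1β, TNF-α and IFN-γ cytokine mix | signal = CellTiter-Glo luminescence measuring cellular ATP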
Hits are given with their value; i = inactive; ? = inconclusive; nt = no result shown. This excerpt belongs to a sample that is enriched for hits.

SMILES A1_apoptosis_2 T_cruzi_HTS INS-1E_ATP_HTS
C[C@H](CO)N1C[C@H](C)[C@H](CN(C)Cc2ccc(Cl)c(Cl)c2)Oc2ccc(NS(=O)(=O)c3ccc(F)cc3)cc2CC1=O nt 57 i
C[C@@H]1CN([C@H](C)CO)C(=O)Cc2cc(NC(=O)Nc3ccc(C(F)(F)F)cc3)ccc2O[C@H]1CN(C)Cc1ccc2c(c1)OCO2 i i i
C[C@@H]1CN([C@@H](C)CO)C(=O)c2cccc(NC(=O)Nc3ccc(C(F)(F)F)cc3)c2O[C@H]1CN(C)CC1CC1 i i i
CCOc1cccc(/C=N/NC(=O)c2ccccn2)c1OCC i i i
C[C@@H]1CN([C@H](C)CO)C(=O)c2cc(NS(=O)(=O)c3ccc(Cl)cc3)ccc2O[C@@H]1CN(C)Cc1ccc(Cl)c(Cl)c1 nt 85 i
C[C@H](CO)N1C[C@H](C)[C@H](CN(C)S(=O)(=O)c2ccc(Cl)cc2)Oc2c(NC(=O)c3nc4ccccc4s3)cccc2C1=O i 71 i
COC(=O)CCCCCCC(=O)N/N=C/c1ccc2ccccc2c1 i i i
C[C@@H]1CN([C@@H](C)CO)C(=O)c2cccc(NC(=O)NC3CCCCC3)c2O[C@@H]1CN(C)Cc1ccccc1 i i i
C[C@H](CO)N1C[C@H](C)[C@H](CN(C)S(=O)(=O)c2ccccc2)Oc2ccc(NC(=O)NC3CCCCC3)cc2C1=O i i i
C[C@@H]1CN([C@H](C)CO)C(=O)Cc2cc(NS(=O)(=O)c3ccc(F)cc3)ccc2O[C@H]1CN(C)Cc1ccc(Oc2ccccc2)cc1 i 66 i
Cc1noc(C)c1S(=O)(=O)Nc1ccc2c(c1)C(=O)N([C@H](C)CO)C[C@H](C)[C@@H](CN(C)C(=O)Nc1cccc3ccccc13)O2 i i i
C[C@@H]1CCCCO[C@H](CN(C)C(=O)Nc2ccc(C(F)(F)F)cc2)[C@H](C)CN([C@H](C)CO)C(=O)c2cc(NC(=O)CCC(F)(F)F)ccc2O1 i nt nt
C[C@H]1CN([C@@H](C)CO)C(=O)Cc2cc(NC(=O)Nc3ccc(F)cc3)ccc2O[C@@H]1CN(C)S(C)(=O)=O nt i i
Cc1ccc(S(=O)(=O)N(C)C[C@H]2OCCCC[C@H](C)Oc3ccc(NC(=O)Nc4ccc(C(F)(F)F)cc4)cc3C(=O)N([C@H](C)CO)C[C@@H]2C)cc1 i nt nt
C[C@@H]1CN([C@H](C)CO)C(=O)c2cc(NC(=O)Nc3ccc(F)cc3)ccc2O[C@@H](C)CCCCO[C@@H]1CN(C)Cc1ccc(C(F)(F)F)cc1 i nt nt
C[C@@H]1CCCCO[C@H](CN(C)S(=O)(=O)c2cn(C)cn2)[C@@H](C)CN([C@H](C)CO)C(=O)c2cc(NC(=O)CCCN(C)C)ccc2O1 i nt nt
C[C@@H]1CN([C@@H](C)CO)C(=O)c2cc(NS(=O)(=O)c3cccs3)ccc2O[C@H]1CN(C)S(=O)(=O)c1ccc(F)cc1 i 62 i
C[C@@H]1CN([C@H](C)CO)C(=O)Cc2cc(NS(=O)(=O)c3cccs3)ccc2O[C@H]1CN(C)S(=O)(=O)c1ccc(Cl)cc1 i i i
C[C@H](CO)N1C[C@H](C)[C@@H](CN(C)S(=O)(=O)c2ccc(Cl)cc2)Oc2c(NC(=O)c3nc4ccccc4s3)cccc2C1=O i 66 i
C[C@H]1CN([C@@H](C)CO)C(=O)c2cc(NC(=O)Cc3ccccc3)ccc2O[C@@H]1CN(C)C(=O)NC1CCCCC1 i i i
C[C@H](CO)N1C[C@H](C)[C@H](CN(C)S(=O)(=O)c2cccc(C#N)c2)OCc2cn(nn2)CCCC1=O i i nt
C[C@H]1CN([C@@H](C)CO)C(=O)c2cccc(NC(=O)CCCCCC(=O)Nc3ccccc3N)c2O[C@H]1CN(C)CC1CCCCC1 i i i
C[C@@H]1CCCCO[C@H](CN(C)Cc2ccc(Cl)c(Cl)c2)[C@@H](C)CN([C@H](C)CO)C(=O)c2cc(NS(=O)(=O)c3cccs3)ccc2O1 nt i i
C[C@@H]1CN([C@H](C)CO)C(=O)Cc2cc(NC(=O)Cc3ccccc3)ccc2O[C@H]1CN(C)C(=O)NC1CCCCC1 i i i
C[C@H](CO)N1C[C@H](C)[C@@H](CN(C)C(=O)Nc2ccc(F)cc2)Oc2ccc(NC(=O)Nc3cccc4ccccc34)cc2CC1=O i nt nt
SMILES A1_apoptosis_2 T_cruzi_HTS INS-1E_ATP_HTS
C[C@@H]1CN([C@@H](C)CO)C(=O)c2cccc(NS(=O)(=O)c3ccc(F)cc3)c2O[C@@H]1CN(C)Cc1ccc(-c2ccccc2)cc1 i 66 i
C[C@H]1CN([C@@H](C)CO)C(=O)Cc2cc(NC(=O)c3ccncc3)ccc2O[C@@H]1CN(C)S(=O)(=O)c1ccc(F)cc1 nt i i
C[C@@H]1CN([C@H](C)CO)C(=O)Cc2cc(NC(=O)Nc3ccccc3)ccc2O[C@H]1CN(C)Cc1ccc(C(=O)O)cc1 i i i
COc1ccc(CN(C)C[C@@H]2Oc3ccc(NC(=O)Nc4ccc(C(F)(F)F)cc4)cc3CC(=O)N([C@@H](C)CO)C[C@@H]2C)cc1 i i i
C[C@H](CO)N1C[C@H](C)[C@H](CN(C)Cc2ccc(C(=O)Nc3ccccc3N)cc2)Oc2ccc(NC(=O)Nc3ccc(C(F)(F)F)cc3)cc2C1=O i i i
C[C@H](CO)N1C[C@H](C)[C@H](CN(C)S(=O)(=O)c2cccs2)Oc2c(NC(=O)Nc3ccc(C(F)(F)F)cc3)cccc2C1=O i 84 i
COc1ccc(NC(=O)Nc2ccc3c(c2)C(=O)N([C@H](C)CO)C[C@H](C)[C@@H](CN(C)Cc2ccc(C(F)(F)F)cc2)OCCCC[C@@H](C)O3)cc1 i 63 i
C[C@@H]1CN([C@@H](C)CO)C(=O)c2cccc(NC(=O)Nc3ccc(C(F)(F)F)cc3)c2O[C@H]1CN(C)S(=O)(=O)c1ccc(Cl)cc1 i 80 i
C[C@H](CO)N1C[C@H](C)[C@H](CN(C)C(=O)Nc2ccc(C(F)(F)F)cc2)Oc2c(NC(=O)c3ccc(-c4nccs4)cc3)cccc2C1=O nt ? i
C[C@H]1CN([C@@H](C)CO)C(=O)c2cc(NC(=O)Nc3ccc(C(F)(F)F)cc3)ccc2O[C@H]1CN(C)Cc1ccc(C(F)(F)F)cc1 i ? i
C[C@@H]1CCCCO[C@@H](CN(C)Cc2ccc(C(=O)Nc3ccccc3N)cc2)[C@@H](C)CN([C@H](C)CO)C(=O)c2cc(NC(=O)Nc3ccc(C(F)(F)F)cc3)ccc2O1 i 81 i
Cc1ccc(S(=O)(=O)Nc2ccc3c(c2)CC(=O)N([C@H](C)CO)C[C@@H](C)[C@H](CN(C)CC2CCCCC2)O3)cc1 i 85.3 i
CNC[C@@H]1Oc2ccc(NC(=O)CCN3CCOCC3)cc2CC(=O)N([C@H](C)CO)C[C@H]1C i i i
